Results reported in ChEMBL document CHEMBL1157607, “Piracetam defines a new binding site for allosteric modulators of alpha-amino-3-hydroxy-5-methyl-4-isoxazole-propionic acid (AMPA) receptors” (J Med Chem, 2010).
Calls of active or inactive are those of the source. The rule behind the calls is not given here.

Legend:
[1] = Binding affinity to subsite A in S1S2 domain of GluA2 receptor expressed in Escherichia coli by crystallography
Outline: (§1)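 GluA2 S1S2 domain (flip form via N754S, GluA2i) expressed in E. coli Origami B (DE3) cells, IPTG 0.5 mM final at 20°C for 20 h. Purified by Ni-NTA, sizing and ion exchange with glutamate in all buffers. Protein at 0.3 mM with 10 mM glutamate, ligand 5 mM final. Co-crystals grown by hanging drop at 4°C against 16–18% PEG 8K, 0.1 M sodium cacodylate, 0.1–0.15 M zinc acetate, pH 6.5.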

[2] = Binding affinity to subsite B/B' and subsite C/C' in S1S2 domain of GluA2 receptor expressed in Escherichia coli by crystallography; outline: as §1
[3] = Binding affinity to subsite C/C' in S1S2 domain of GluA2 receptor expressed in Escherichia coli by crystallography; outline: as §1

SMILES | Activity [1] | Activity [2] | Activity [3]
COc1ccc(C(=O)N2CCCC2=O)cc1 | Active | Active | 
NS(=O)(=O)c1cc2c(cc1Cl)NC(C1CC3C=CC1C3)NS2(=O)=O (stereo not given) |  | Active | 
NS(=O)(=O)c1cc2c(cc1Cl)NCNS2(=O)=O |  |  | Active
O=C1c2cc3c(cc2OC2CCCN12)OCCO3 (stereo not given) | Active | Active | 
NS(=O)(=O)c1cc2c(cc1Cl)NC(C(Cl)Cl)NS2(=O)=O (stereo not given) |  | Active | 
C=CCSCC1Nc2cc(Cl)c(S(N)(=O)=O)cc2S(=O)(=O)N1 (stereo not given) |  | Active | 
CC1Nc2ccc(Cl)cc2S(=O)(=O)N1 (stereo not given) |  |  | Active
NS(=O)(=O)c1cc2c(cc1C(F)(F)F)NCNS2(=O)=O |  |  | Active
